Positions count from the first letter of the chain named. Active and inactive are the calls of the source. The rule behind the calls is not given here.
Experiments:
[1] = target: T1, Protein phosphatase methylesterase 1 (Mus musculus) (UniProt Q8BVQ5); test: Inhibition of PME1 binding to FP-rhodamine in mouse brain soluble proteome at 20 uM after 30 mins by […] activity-based protein profiling assay relative to control; format: tissue-based
T1 sequence (whole entry): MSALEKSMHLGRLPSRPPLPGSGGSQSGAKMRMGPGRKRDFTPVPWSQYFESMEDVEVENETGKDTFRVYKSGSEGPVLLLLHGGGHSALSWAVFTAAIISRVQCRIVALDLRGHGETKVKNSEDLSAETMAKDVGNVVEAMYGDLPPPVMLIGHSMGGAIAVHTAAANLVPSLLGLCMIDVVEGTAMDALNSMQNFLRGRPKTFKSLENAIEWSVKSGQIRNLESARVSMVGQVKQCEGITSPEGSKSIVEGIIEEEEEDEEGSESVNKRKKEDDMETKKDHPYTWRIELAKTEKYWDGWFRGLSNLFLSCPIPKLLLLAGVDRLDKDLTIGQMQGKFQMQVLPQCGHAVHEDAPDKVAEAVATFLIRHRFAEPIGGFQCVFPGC

[2] = target: T2, Protein phosphatase methylesterase 1 (Mus musculus, UniProt Q8BVQ5); test: Inhibition of PME1 binding to FP-rhodamine in mouse brain soluble proteome after 45 mins by gel-based competitive activity-based protein profiling assay
T2 sequence (Q8BVQ5 whole entry): T1 sequence (whole entry)

[3] = target: T3, Protein phosphatase methylesterase 1 (Homo sapiens) (UniProt Q9Y570); test: Inhibition of PME1 expressed in untransfected HEK293T cells assessed as reduction in demethylated PP2A level at 500 nM after 1 hr by Western blot analysis; format: cell-based; settings: HEK-293T
T3 sequence (whole entry): T1 sequence (whole entry) with T42S, G114S, S123P, V150I, A167S, A168S, V268I, N269S
Method in brief: (§1)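 HEK 293T cells, either stably overexpressing PME-1 or untransfected, treated in medium for 1 h at 37 °C. Total cell extract (2 mg/mL) run on reducing SDS-PAGE (10%) and blotted with demethylated-specific (4b7), methylated-specific (2A10) and total PP2A antibodies, imaged by infrared fluorescence. Mean ± SEM, n = 3, compared against DMSO-treated cells.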

[4] = target: Prolyl endopeptidase (Mus musculus) (UniProt Q9QUR6); test: Inhibition of prolyl endopeptidase binding to FP-rhodamine in mouse brain soluble proteome at 50 uM after 30 mins by […] activity-based protein profiling assay relative to control; format: tissue-based
Sequence of Prolyl endopeptidase (Mus musculus) (Q9QUR6 whole entry, looked up): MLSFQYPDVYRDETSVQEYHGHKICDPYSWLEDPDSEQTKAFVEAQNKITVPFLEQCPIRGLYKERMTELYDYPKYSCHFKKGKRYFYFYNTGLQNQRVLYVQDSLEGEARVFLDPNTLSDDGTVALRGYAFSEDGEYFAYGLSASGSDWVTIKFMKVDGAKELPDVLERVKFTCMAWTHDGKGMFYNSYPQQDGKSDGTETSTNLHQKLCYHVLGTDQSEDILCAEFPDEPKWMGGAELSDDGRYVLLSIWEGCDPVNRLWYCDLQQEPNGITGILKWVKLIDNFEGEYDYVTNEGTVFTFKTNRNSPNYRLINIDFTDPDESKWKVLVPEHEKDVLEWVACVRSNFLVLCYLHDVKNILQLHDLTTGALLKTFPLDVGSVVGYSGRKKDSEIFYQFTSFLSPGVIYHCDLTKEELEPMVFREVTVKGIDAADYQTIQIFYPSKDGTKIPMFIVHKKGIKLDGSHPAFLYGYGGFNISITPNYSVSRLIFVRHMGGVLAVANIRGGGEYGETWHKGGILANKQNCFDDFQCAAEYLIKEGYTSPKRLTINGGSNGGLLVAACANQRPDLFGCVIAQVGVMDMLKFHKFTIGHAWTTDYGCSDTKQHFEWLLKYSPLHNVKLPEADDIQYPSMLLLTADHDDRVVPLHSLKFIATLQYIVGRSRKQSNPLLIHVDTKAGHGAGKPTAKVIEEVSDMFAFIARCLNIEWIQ

[5] = target: Acylamino-acid-releasing enzyme (Mus musculus) (UniProt Q8R146); test: Inhibition of acyl peptide hydrolase binding to FP-rhodamine in mouse brain soluble proteome at 50 uM after 30 mins by […] activity-based protein profiling assay relative to control; format: tissue-based
Sequence of Acylamino-acid-releasing enzyme (Mus musculus) (Q8R146 whole entry): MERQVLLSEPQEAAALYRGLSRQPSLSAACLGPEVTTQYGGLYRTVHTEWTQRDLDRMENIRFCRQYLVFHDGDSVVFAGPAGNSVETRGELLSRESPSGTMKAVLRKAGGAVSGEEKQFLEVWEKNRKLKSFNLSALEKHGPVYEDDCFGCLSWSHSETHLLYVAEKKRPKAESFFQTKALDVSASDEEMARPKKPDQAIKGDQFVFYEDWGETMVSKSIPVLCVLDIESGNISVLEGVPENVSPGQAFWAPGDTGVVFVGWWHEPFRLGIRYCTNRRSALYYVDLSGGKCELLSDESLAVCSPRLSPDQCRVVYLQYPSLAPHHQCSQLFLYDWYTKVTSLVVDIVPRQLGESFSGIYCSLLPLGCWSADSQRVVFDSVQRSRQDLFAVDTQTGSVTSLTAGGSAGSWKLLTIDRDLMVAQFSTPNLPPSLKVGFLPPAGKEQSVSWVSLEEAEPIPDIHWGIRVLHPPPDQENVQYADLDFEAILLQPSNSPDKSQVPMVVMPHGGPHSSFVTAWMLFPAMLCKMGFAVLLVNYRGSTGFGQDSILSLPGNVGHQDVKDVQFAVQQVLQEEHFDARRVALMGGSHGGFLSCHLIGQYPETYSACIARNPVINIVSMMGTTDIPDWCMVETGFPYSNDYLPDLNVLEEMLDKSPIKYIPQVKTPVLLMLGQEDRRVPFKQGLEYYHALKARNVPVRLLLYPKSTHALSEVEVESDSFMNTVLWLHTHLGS

[6] = target: Protein phosphatase methylesterase 1 (Homo sapiens, UniProt Q9Y570); test: Inhibition of PME1 binding to FP-rhodamine in human MDA-MB-231 cells after 45 mins by gel-based competitive activity-based protein profiling assay
Sequence of Protein phosphatase methylesterase 1 (Homo sapiens, UniProt Q9Y570) (Q9Y570 whole entry): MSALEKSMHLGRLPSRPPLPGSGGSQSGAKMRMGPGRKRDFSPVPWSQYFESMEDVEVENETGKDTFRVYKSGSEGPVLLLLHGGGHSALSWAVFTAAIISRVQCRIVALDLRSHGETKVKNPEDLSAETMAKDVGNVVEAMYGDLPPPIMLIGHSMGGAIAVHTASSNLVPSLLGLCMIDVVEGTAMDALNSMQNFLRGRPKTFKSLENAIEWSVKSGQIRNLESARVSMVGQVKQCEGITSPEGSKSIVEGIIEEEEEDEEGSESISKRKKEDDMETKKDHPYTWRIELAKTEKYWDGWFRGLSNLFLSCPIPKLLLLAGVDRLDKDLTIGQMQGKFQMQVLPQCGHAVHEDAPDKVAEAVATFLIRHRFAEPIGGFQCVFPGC

[7] = target: Acylamino-acid-releasing enzyme (Homo sapiens) (UniProt P13798); test: Inhibition of acyl peptide hydrolase binding to FP-rhodamine in human HEK293T cells at 0.5 to 50 uM after 30 mins by […] activity-based protein profiling assay; settings: HEK-293T
Sequence of Acylamino-acid-releasing enzyme (Homo sapiens) (P13798 whole entry): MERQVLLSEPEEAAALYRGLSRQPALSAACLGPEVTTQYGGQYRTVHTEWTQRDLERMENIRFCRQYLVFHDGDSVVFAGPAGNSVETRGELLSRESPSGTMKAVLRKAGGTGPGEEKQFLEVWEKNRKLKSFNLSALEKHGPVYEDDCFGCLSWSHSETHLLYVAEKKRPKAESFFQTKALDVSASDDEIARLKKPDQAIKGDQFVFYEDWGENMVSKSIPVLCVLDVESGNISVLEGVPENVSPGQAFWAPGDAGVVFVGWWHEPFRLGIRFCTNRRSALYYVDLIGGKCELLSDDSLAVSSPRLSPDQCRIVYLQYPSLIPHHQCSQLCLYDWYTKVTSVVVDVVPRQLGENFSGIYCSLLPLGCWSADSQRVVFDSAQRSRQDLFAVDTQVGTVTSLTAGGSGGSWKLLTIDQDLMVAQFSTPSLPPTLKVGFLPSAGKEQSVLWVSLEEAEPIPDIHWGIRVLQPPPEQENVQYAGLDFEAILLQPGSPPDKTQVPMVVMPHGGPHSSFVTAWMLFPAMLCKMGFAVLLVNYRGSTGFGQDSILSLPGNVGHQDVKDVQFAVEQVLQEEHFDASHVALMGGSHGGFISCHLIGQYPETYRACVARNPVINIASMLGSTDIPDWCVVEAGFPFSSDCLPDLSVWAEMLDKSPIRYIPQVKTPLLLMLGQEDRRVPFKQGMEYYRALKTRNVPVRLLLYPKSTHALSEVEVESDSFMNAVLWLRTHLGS

[8] = target: T3, Protein phosphatase methylesterase 1 (Homo sapiens); test: Inhibition of PME1-based PP2A […] in human HEK293T cells at 50 uM after 3 hrs by Western blot analysis; format: cell-based; settings: HEK-293T
[9] = target: T3, Protein phosphatase methylesterase 1 (Homo sapiens); test: Inhibition of PME1 overexpressed in HEK293T cells assessed as increase in methylated PP2A level at 20 uM after 1 hr by Western blot analysis; format: cell-based; settings: HEK-293T; method in brief: as §1
[10] = target: T3, Protein phosphatase methylesterase 1 (Homo sapiens); test: Inhibition of PME1 overexpressed in HEK293T cells assessed as reduction in demethylated PP2A level at 20 uM after 1 hr by Western blot analysis relative to control; format: cell-based; settings: HEK-293T; method in brief: as §1

Row | SMILES | inhibition [1] [%] | IC50 [2] [µM] | also measured
1 | CS(=O)(=O)C(C#N)Cc1cccn1S(=O)(=O)c1ccccc1 (stereo unspecified) | 0 |  | 
2 | CC(C)(C)S(=O)(=O)/C(C#N)=C/c1cccn1S(=O)(=O)c1cccc(C#N)c1 |  | 3.4 | 
3 | N#CC(C#N)=Cc1cccn1S(=O)(=O)c1ccccc1 | 50 |  | 
4 | COC(=O)N1C(=O)[C@](c2ccccc2)(C2CCCC2)N1C(=O)OC |  |  | inhibition [3]: Active
5 | CS(=O)(=O)C(=Cc1cccn1S(=O)(=O)c1ccccc1)S(C)(=O)=O | 0 |  | inhibition [4]: > 50%
6 | N#C/C(=C\c1cccn1S(=O)(=O)c1ccccc1)S(=O)(=O)c1ccccc1 |  | > 20 | 
7 | CS(=O)(=O)/C(=C/c1cccn1S(=O)(=O)c1ccccc1)CN | 0 |  | 
8 | CS(=O)(=O)/C(C#N)=C/c1cccn1S(=O)(=O)c1ccc(Cl)cc1 |  |  | inhibition [5]: > 50%
9 | N#C/C(=C\c1cccn1S(=O)(=O)c1cccc(C#N)c1)S(=O)(=O)c1ccc(F)cc1 |  | 0.64 | inhibition [9]: Active; inhibition [10]: 80%
10 | CC(C)(C)S(=O)(=O)/C(C#N)=C/c1cccn1S(=O)(=O)c1ccccc1 |  | 6.8 | 

Now from value to compound, other results behind:

Row | inhibition [1] [%] | IC50 [2] [µM] | SMILES | also measured
11 | 0 |  | CS(=O)(=O)/C(C#N)=C/c1ccccc1 | 
12 |  | 2.5 | CS(=O)(=O)/C(C#N)=C/c1cccn1S(=O)(=O)c1cccc(C#N)c1 | 
13 | 0 |  | CS(=O)(=O)/C(C#N)=C/c1ccc[nH]1 | 
14 | 0 |  | CS(=O)(=O)/C(C#N)=C/c1ccc([N+](=O)[O-])cc1 | 
15 |  | 3 | CS(=O)(=O)/C(C#N)=C/c1cccn1S(=O)(=O)c1ccc([N+](=O)[O-])cc1 | 
16 |  | 4 | CS(=O)(=O)/C(C#N)=C/c1cccn1S(=O)(=O)c1ccc(C#N)cc1 | inhibition [4]: > 50%
17 | 90 |  | CS(=O)(=O)/C(C#N)=C/c1cccn1S(=O)(=O)c1ccccc1 | IC50 [6]: 10.8 µM; inhibition [7]: Active; inhibition [5]: > 50%; inhibition [8]: Active
18 |  | > 20 | CS(=O)(=O)/C(C#N)=C/c1cccn1S(=O)(=O)c1c(F)c(F)c(F)c(F)c1F | 

From ChEMBL document CHEMBL2203175, “Discovery and optimization of sulfonyl acrylonitriles as selective, covalent inhibitors of protein phosphatase methylesterase-1” (J Med Chem, 2011)
